High-throughput results as filed in PubChem.
PMI act hi M6P – activators of human phosphomannose isomerase at near-saturating mannose 6-phosphate | actives 0.34% (n = 190,000) | activation factor at 20 µM | P34949 | AID 1216 | coupled PMI enzyme assay, resazurin fluorescence, 20 min; hits give high values; 1 = untreated enzyme, 0 = substrate-free blank;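 active = activation factor of 2 or more at 20 µM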
Target sequence (P34949 whole entry, looked up): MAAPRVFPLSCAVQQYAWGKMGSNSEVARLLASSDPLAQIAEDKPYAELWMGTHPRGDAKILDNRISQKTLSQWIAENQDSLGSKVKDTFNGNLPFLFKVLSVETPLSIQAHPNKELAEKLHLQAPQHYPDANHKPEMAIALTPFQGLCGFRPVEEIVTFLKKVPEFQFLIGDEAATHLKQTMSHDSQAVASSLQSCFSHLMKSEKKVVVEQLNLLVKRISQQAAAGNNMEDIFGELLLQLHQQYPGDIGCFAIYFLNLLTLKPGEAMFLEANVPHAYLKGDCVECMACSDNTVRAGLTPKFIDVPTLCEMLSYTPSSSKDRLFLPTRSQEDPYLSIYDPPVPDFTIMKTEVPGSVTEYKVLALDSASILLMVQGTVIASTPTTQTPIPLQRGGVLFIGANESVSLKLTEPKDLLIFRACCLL
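Material: human phosphomannose isomerase with PGI, G6PDH, diaphorase coupling enzymes; amount: PMI at 15 ng/mL final; also added: Mannose-6-phosphate 1.0 mM (near-saturating) plus 0.22 mM NADP+; incubation: enzyme reaction with compound 20 min at room temperature; signal: resorufin fluorescence (Ex 544/Em 590 nm) from resazurin via diaphorase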
Diaph act CS – diaphorase activation or chemical reduction counter-screen. Diaphorase/resazurin coupled assay, resorufin fluorescence, 16 min; hits give high values; 1 = vehicle wells, 0 = NADH-free wells. activation factor at 20 µM. actives 0.005% (n = 190,000). AID 1229;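 active = diaphorase activity raised at least twofold by the compound at 20 µM; inactive = activation factor below 2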
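Material: bacterial diaphorase enzyme (C. kluyveri); amount: enzyme 0.07 U/mL final; reagent: NADH substrate 0.114 mM plus resazurin dye 0.1 mM, final; doses: single compound dose of 20 µM, 1% DMSO final; timing: 16 min enzyme reaction, ambient temperature; measured by: fluorescence of resorufin, 544 nm excitation, 590 nm emission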
Diaphorase inh – inhibits diaphorase or chemically oxidizes, flagging diaphorase assay artifacts. diaphorase resazurin-to-resorufin fluorescence, NADH, 16 min; bacterial (C. kluyveri) enzyme, not human. inhibition, % at 20 µM. actives 0.69% (n = 190,000);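 active = primary screen inhibition at 20 µM above a set limit, cut at about 50% in these data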
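Test system: bacterial diaphorase enzyme (C. kluyveri); Quantity: 0.14 U/mL diaphorase, enzyme working solution; Times: reaction incubation of 16 min at room temperature; Measured by: fluorescence of resorufin formed from resazurin, Ex 544/Em 590 nm; Benchmarks: positive control minus NADH, DMSO neutral control.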
G6PDH counter – inhibits Leuconostoc G6PDH, flagging false hits in G6PDH-based assays | Purified L. mesenteroides G6PDH, diaphorase/resazurin coupled fluorescence, 45 min | inhibition, % at 5 µM | actives 0.12% (n = 200,000) | AID 1020; in the data active = inhibition above about 50%
PMI act – increases human mannose-6-phosphate isomerase activity; P34949; purified human PMI, coupled resazurin fluorescence, 20 min; hits give high values; 1 = vehicle control, 0 substrate-free wells; activation factor at 20 µM; actives 0.005% (n = 190,000); AID 1214;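 active = activation factor of 2 or more at 20 µM, relative to plate controls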
Of the large screens only hits and unclear results are named; the others gave an inactive call. A selection: hits, their analogues and other compounds. The true share with any hit is near 1.1%.

CCOC(=O)c1cc2c(=O)n3ccccc3nc2n(CCOC)c1=NC(=O)c1ccncc1	none
Cc1ccc2nc(N3CCCCC3)c(C=O)c(=O)n2c1	none
CC(C)Cc1nc2sc3c(NCc4ccco4)ncnc3c2c2c1COC(C)(C)C2	none
O=C1NC(=O)/C(=C\c2ccc(O)cc2O)S1	Diaphorase inh 82
Cc1cccc(C(=O)N=c2c(C#N)cc3c(=O)n4cccc(C)c4nc3n2Cc2ccco2)c1	Diaphorase inh 60.5
O=C(CCN1CCOCC1)N/N=C/c1cc(Br)cc(Br)c1O	Diaphorase inh 62.6
O=C(/C=C/c1cccc(Cl)c1)Nn1c(-c2cccs2)nc2ccccc2c1=O	none
O=[N+]([O-])C1=CC=C2C(=NC3(CCCCC3)N2O)C1=NCCO	Diaphorase inh 76
Cc1nc2ccccc2n1C(=O)c1ccc(Cl)cc1[N+](=O)[O-]	Diaphorase inh 54
Cc1ccc(C(=O)c2coc3c2C(=O)C(=O)c2ccccc2-3)cc1	Diaphorase inh 58, G6PDH counter 58
CC(C)c1nc2oc3c(NCC4CCCO4)ncnc3c2c2c1COC(C)(C)C2 (stereo unspecified)	Diaphorase inh 90
Cc1cccc(C(=O)Nc2cccc(C(=O)N3CCOCC3)c2)c1	none
CN(c1nc(-c2ccc(Br)cc2)cs1)C1CCS(=O)(=O)C1 (stereo unspecified)	none
CC1CCCC2(C1)NC(=S)N(c1ccccc1)N2 (stereo unspecified)	PMI act hi M6P 2.7
C=C(C)C1CC=C(C)/C(=N\NC(=S)Nc2ccc(C)cc2)C1 (stereo unspecified)	Diaphorase inh 66.0
O=C1OC2(CCCCC2)OC(=O)C1=CNc1ccc2c(c1)OCO2	none
CC(C)CC(NC(N)=O)C(=O)NCCc1ccc(Cl)cc1 (stereo unspecified)	none
Cc1ccccc1N/C(=C(/C(Cl)=C(Cl)Cl)[N+](=O)[O-])n1nnc2ccccc21	PMI act hi M6P 2.2
CCCc1ccc(-c2cc(C(=O)Nc3ccc([N+](=O)[O-])cn3)c3ccccc3n2)cc1	none
CCOc1ccc(/C=C/C(=O)c2cc(Br)ccc(=O)c2O)cc1	PMI act hi M6P 2
COc1ccc(Nc2c([N+](=O)[O-])ccc3c2=NC2(CCCCC2)N=3)cc1	none
O=C1CCCc2c1sc1nc3n(c(=O)c21)CCCCC3	none
O=C1C=C(Nc2ccccc2O)c2ccccc2C1=O	G6PDH counter 55.7
Cc1ccccc1N/N=C/c1ccc(C#N)cc1	PMI act hi M6P 2.4
Cc1ccc2nc(N3CCN(c4ccccc4F)CC3)c(C=O)c(=O)n2c1	Diaphorase inh 53
Cc1[nH]nc(-c2ccc(O)c(C)c2O)c1-c1cnn(-c2ccccc2)c1	none
Cc1ccc(C(=O)C(OC(=O)c2c(C)cc(=O)oc2C)c2ccccc2)cc1 (stereo unspecified)	none
O=C(c1ccc(COc2ccccc2Br)o1)N1N=C(C(F)F)CC1(O)C(F)F (stereo unspecified)	none
CC(=O)/C(=N/Nc1cccc(C)c1)N1CCOCC1	PMI act hi M6P 2.2
CCOC(=O)c1cc2c(=O)n3ccccc3nc2n(C(C)C)c1=NC(=O)c1c(-c2ccccc2Cl)noc1C	none
COc1cc(O)c2c(c1)OC(c1ccc(O)cc1)CC2=O (stereo unspecified)	Diaphorase inh 56.6
S=C(Nc1cccc(Cl)c1Cl)N1CCC2(CC1)OCCO2	none
Cc1cc(/C=N/NC(=O)c2ccncc2)c(C)n1-c1ccccc1	none
Cc1c(S(=O)(=O)N2CCOCC2)c(=O)n(C)c(=O)n1C	none
Oc1ccc(/C=N/N(Cc2ccccc2)c2ccccc2)c(O)c1O	Diaphorase inh 86.6
C=CCn1c(COc2cccc(C)c2)nnc1SCn1nnc2ccccc2c1=O	none
CC1(c2ccccc2)NC(=S)N2C1NC(=S)N2c1ccccc1 (stereo unspecified)	none
COc1ccc(-c2noc(CSc3nc(-c4ccccc4)cc(=O)[nH]3)n2)cc1OC	Diaphorase inh 66.7
CC/C(=N\NC(=O)CCC(=O)NCc1ccccc1)c1ccc(O)cc1	none
CC(=O)N1CCN(Cc2nc3cc(NC(=O)NC4CCCCC4)ccc3n2C)CC1	none
